Source: ChEMBL document CHEMBL1129454, “HIV protease inhibitory bis-benzamide cyclic ureas: a quantitative structure-activity relationship analysis” (J Med Chem, 1996)

Columns and labels:
[1] = tested on: Human immunodeficiency virus 1; assay: The concentration required to inhibit HIV-1 RNA synthesis by 90%. Viral RNA quantified by a sandwich hybridization assay; type: functional
Method in brief: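 Susceptible T-cell lines grown in individual microtiter wells were infected with HIV. Cell-associated viral RNA was measured by RNA hybridization 3 days after infection. […] Assay SD was <±37%. Cytotoxicity was scored separately by tetrazolium dye metabolism, because RNA assay results are valid only at non-cytotoxic doses.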

[2] = target: T1, Human immunodeficiency virus type 1 protease (Human immunodeficiency virus 1, UniProt Q72874); assay: Inhibitory activity against HIV-1 protease
Method in brief: (§1)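 Cleavage products were separated by anion-exchange HPLC and the product quantified by fluorescence. Each compound was assayed at least twice and the mean reported; assay SD <±40%.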

[3] = target: T1, Human immunodeficiency virus type 1 protease; assay: Binding affinity for HIV-1 protease; method in brief: as §1

SMILES	IC90 ([1]; Human immunodeficiency virus 1) [nM]	Ki [2] [nM]	Ki [3] [nM]	IC90 [1] [nM]
O=C(Nc1cnccn1)c1cccc(CN2C(=O)N(Cc3cccc(C(=O)Nc4cnccn4)c3)[C@H](Cc3ccccc3)[C@H](O)[C@@H](O)[C@H]2Cc2ccccc2)c1	3.5	0.018	0.02	
Cc1ccnc(NC(=O)c2cccc(CN3C(=O)N(Cc4cccc(C(=O)Nc5cc(C)ccn5)c4)[C@H](Cc4ccccc4)[C@H](O)[C@@H](O)[C@H]3Cc3ccccc3)c2)c1	7.7	0.027	0.03	
O=C(Nc1ccncc1)c1cccc(CN2C(=O)N(Cc3cccc(C(=O)Nc4ccncc4)c3)[C@H](Cc3ccccc3)[C@H](O)[C@@H](O)[C@H]2Cc2ccccc2)c1	93.7	0.41	0.41	
CC(C)(C)NC(=O)c1cccc(CN2C(=O)N(Cc3cccc(C(=O)NC(C)(C)C)c3)[C@H](Cc3ccccc3)[C@H](O)[C@@H](O)[C@H]2Cc2ccccc2)c1	717	2.4	2.6	
O=C(Nc1ncccn1)c1cccc(CN2C(=O)N(Cc3cccc(C(=O)Nc4ncccn4)c3)[C@H](Cc3ccccc3)[C@H](O)[C@@H](O)[C@H]2Cc2ccccc2)c1	220	0.152	0.15	
O=C(NO)c1cccc(CN2C(=O)N(Cc3cccc(C(=O)NO)c3)[C@H](Cc3ccccc3)[C@H](O)[C@@H](O)[C@H]2Cc2ccccc2)c1	448	0.02	0.02	
CCCNC(=O)c1cccc(CN2C(=O)N(Cc3cccc(C(=O)NCCC)c3)[C@H](Cc3ccccc3)[C@H](O)[C@@H](O)[C@H]2Cc2ccccc2)c1	259	0.359	0.28	
NC(=O)c1cccc(CN2C(=O)N(Cc3cccc(C(N)=O)c3)[C@H](Cc3ccccc3)[C@H](O)[C@@H](O)[C@H]2Cc2ccccc2)c1	709	0.039	0.06	
O=C(Nc1ccc(Cl)cn1)c1cccc(CN2C(=O)N(Cc3cccc(C(=O)Nc4ccc(Cl)cn4)c3)[C@H](Cc3ccccc3)[C@H](O)[C@@H](O)[C@H]2Cc2ccccc2)c1	14.7	0.012	0.01	
O=C(Nc1ccccc1)c1cccc(CN2C(=O)N(Cc3cccc(C(=O)Nc4ccccc4)c3)[C@H](Cc3ccccc3)[C@H](O)[C@@H](O)[C@H]2Cc2ccccc2)c1	510	0.43	0.37	
N#CCNC(=O)c1cccc(CN2C(=O)N(Cc3cccc(C(=O)NCC#N)c3)[C@H](Cc3ccccc3)[C@H](O)[C@@H](O)[C@H]2Cc2ccccc2)c1	596	0.063	0.063	
CC(C)CN(C[C@@H](O)[C@H](Cc1ccccc1)NC(=O)O[C@H]1CCOC1)S(=O)(=O)c1ccc(N)cc1	46			
CNC(=O)c1cccc(CN2C(=O)N(Cc3cccc(C(=O)NC)c3)[C@H](Cc3ccccc3)[C@H](O)[C@@H](O)[C@H]2Cc2ccccc2)c1 (stereo in doubt; 31)		1.9		
Cc1ccc(NC(=O)c2cccc(CN3C(=O)N(Cc4cccc(C(=O)Nc5ccc(C)cn5)c4)[C@H](Cc4ccccc4)[C@H](O)[C@@H](O)[C@H]3Cc3ccccc3)c2)nc1	3.1	0.011	0.01	
CC(C)(C)NC(=O)[C@@H]1C[C@@H]2CCCC[C@@H]2CN1C[C@@H](O)[C@H](Cc1ccccc1)NC(=O)[C@H](CC(N)=O)NC(=O)c1ccc2ccccc2n1	10.4			
O=C1N(Cc2ccc(CO)cc2)[C@H](Cc2ccccc2)[C@H](O)[C@@H](O)[C@@H](Cc2ccccc2)N1Cc1ccc(CO)cc1 [DMP-323]	115			
NNC(=O)c1cccc(CN2C(=O)N(Cc3cccc(C(=O)NN)c3)[C@H](Cc3ccccc3)[C@H](O)[C@@H](O)[C@H]2Cc2ccccc2)c1	884	0.018	0.018	

SMILES	IC90 ([1]; Human immunodeficiency virus 1) [nM]	Ki [2] [nM]	Ki [3] [nM]	IC90 [1] [nM]
O=C(Nc1cccnc1)c1cccc(CN2C(=O)N(Cc3cccc(C(=O)Nc4cccnc4)c3)[C@H](Cc3ccccc3)[C@H](O)[C@@H](O)[C@H]2Cc2ccccc2)c1	123	0.29	0.29	
CNC(=O)c1cccc(CN2C(=O)N(Cc3cccc(C(=O)NC)c3)[C@H](Cc3ccccc3)[C@H](O)[C@@H](O)[C@H]2Cc2ccccc2)c1 (stereo in doubt; 6)		0.066	0.06	80.5
Cc1ccnc(NC(=O)c2cccc(CN3C(=O)N(Cc4cccc(C(=O)Nc5nccc(C)n5)c4)[C@H](Cc4ccccc4)[C@H](O)[C@@H](O)[C@H]3Cc3ccccc3)c2)n1	124	0.115	0.12	
CCNC(=O)c1cccc(CN2C(=O)N(Cc3cccc(C(=O)NCC)c3)[C@H](Cc3ccccc3)[C@H](O)[C@@H](O)[C@H]2Cc2ccccc2)c1	139	0.21	0.21	
CC(C)(C)NC(=O)[C@@H]1CN(Cc2cccnc2)CCN1C[C@@H](O)C[C@@H](Cc1ccccc1)C(=O)NC1c2ccccc2C[C@H]1O (single isomer, unassigned)	50			
O=C(Nc1ccc(C(F)(F)F)cn1)c1cccc(CN2C(=O)N(Cc3cccc(C(=O)Nc4ccc(C(F)(F)F)cn4)c3)[C@H](Cc3ccccc3)[C@H](O)[C@@H](O)[C@H]2Cc2ccccc2)c1	63.4	0.085	0.09	
Cc1cnc(NC(=O)c2cccc(CN3C(=O)N(Cc4cccc(C(=O)Nc5ncc(C)s5)c4)[C@H](Cc4ccccc4)[C@H](O)[C@@H](O)[C@H]3Cc3ccccc3)c2)s1	17.8	0.014		
O=C(Nc1nnc(C(F)(F)F)s1)c1cccc(CN2C(=O)N(Cc3cccc(C(=O)Nc4nnc(C(F)(F)F)s4)c3)[C@H](Cc3ccccc3)[C@H](O)[C@@H](O)[C@H]2Cc2ccccc2)c1	74.8	0.18		
O=C(Nc1ccccn1)c1cccc(CN2C(=O)N(Cc3cccc(C(=O)Nc4ccccn4)c3)[C@H](Cc3ccccc3)[C@H](O)[C@@H](O)[C@H]2Cc2ccccc2)c1	2.8	0.043	0.01	
O=C(Nc1nncs1)c1cccc(CN2C(=O)N(Cc3cccc(C(=O)Nc4nncs4)c3)[C@H](Cc3ccccc3)[C@H](O)[C@@H](O)[C@H]2Cc2ccccc2)c1	51.3	0.11		
CC(C)c1nc(CN(C)C(=O)N[C@H](C(=O)N[C@@H](Cc2ccccc2)C[C@H](O)[C@H](Cc2ccccc2)NC(=O)OCc2cncs2)C(C)C)cs1 [RITONAVIR]	76			
O=C(Nc1ncc[nH]1)c1cccc(CN2C(=O)N(Cc3cccc(C(=O)Nc4ncc[nH]4)c3)[C@H](Cc3ccccc3)[C@H](O)[C@@H](O)[C@H]2Cc2ccccc2)c1	45.5	0.014		
O=C(Nc1nc2ccccc2[nH]1)c1cccc(CN2C(=O)N(Cc3cccc(C(=O)Nc4nc5ccccc5[nH]4)c3)[C@H](Cc3ccccc3)[C@H](O)[C@@H](O)[C@H]2Cc2ccccc2)c1	3.9			
O=C(Nc1nccs1)c1cccc(CN2C(=O)N(Cc3cccc(C(=O)Nc4nccs4)c3)[C@H](Cc3ccccc3)[C@H](O)[C@@H](O)[C@H]2Cc2ccccc2)c1	1.7			
Cc1csc(NC(=O)c2cccc(CN3C(=O)N(Cc4cccc(C(=O)Nc5nc(C)cs5)c4)[C@H](Cc4ccccc4)[C@H](O)[C@@H](O)[C@H]3Cc3ccccc3)c2)n1	4.1	0.025		
Cc1coc(NC(=O)c2cccc(CN3C(=O)N(Cc4cccc(C(=O)Nc5nc(C)co5)c4)[C@H](Cc4ccccc4)[C@H](O)[C@@H](O)[C@H]3Cc3ccccc3)c2)n1	59.6	0.064		
